Measured values of several laboratories.
Lines come from different studies, so protocols differ.
Target: Death-associated protein kinase 2 (DAPK2, Homo sapiens, UniProt Q9UIK4)

N#CC1(c2ccccn2)CCN(Cc2cc(C(=O)O)c(=O)n3ccccc23)CC1
remaining binding (cell-free assay, competition with immobilised ligand; 1 µM): 99%

Nc1ncc(-c2nc(N3CCOCC3)nc(N3CCOCC3)n2)c(C(F)F)n1
remaining binding (binding, competition with immobilised ligand; 10 µM): 76%

O=c1[nH]c2ccccc2n1C1CCN(Cc2ccc(-c3[nH]c4cc5ncnc5cc4nc3-c3ccccc3)cc2)CC1
remaining signal (cell-free assay; 0.5 µM): 99%

Cc1nn(C)cc1-c1nc2c(N3CCN(Cc4ccc(Cl)cc4)CC3)c(Cl)cnc2[nH]1
remaining binding (binding, competition with immobilised ligand; 1 µM): 80%

CC(C)(C)c1cc(C=C(C#N)C#N)cc(Br)c1O
remaining activity (enzyme activity, inhibitor; 0.5 µM): 108%

COc1cc(Nc2ncc(F)c(Nc3ccc4c(n3)NC(=O)C(C)(C)O4)n2)cc(OC)c1OC
inhibition (binding, competition with immobilised ligand; 10 µM): 95%

Cn1cncc1[C@@](O)(COc1ccc(C#N)cc1-c1ccc(OC(F)(F)F)cc1)c1ccc(C#N)cc1
remaining binding (cell-free assay, competition with immobilised ligand; 1 µM): 97%

COc1ncccc1-c1cnn2ccc(N3CCN(C(=O)OC(C)C)CC3)nc12
remaining binding (binding, competition with immobilised ligand; 1 µM): 86%
